pKi: −log10 of the molar value.
target: Sigma 2 receptor; assay: Binding affinity for sigma 2 opioid receptor, measured on rat liver membranes using [3H]- DTG as radioligand in the presence of (+)-pentazocine; parameters: species or system Membrane
In short: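 Rat liver P2 membranes (male Sprague-Dawley, 300-350 g; 35 µg protein) incubated with 3 nM [3H]DTG plus 100 nM (+)-pentazocine masking σ1 sites, in 50 mM Tris-HCl pH 8.0, 120 min, 25 °C. Test compounds at 0.005-1000 nM (eight concentrations). Nonspecific binding defined with 5 µM DTG. Filtration, scintillation counting. IC50 by nonlinear regression, generally in triplicate. Ki from at least three experiments.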

Going from `O=C(Cc1cccc(Cl)c1)NC1CCN(Cc2ccc(I)cc2)CC1` to `O=C(Cc1cccc(Cl)c1)NC1CCN(Cc2ccc(F)cc2)CC1`, the pKi rises from 6.59 to 8.03 (1.44 log units).

Compared with `O=C(Cc1ccc2ccccc2c1)NC1CCN(Cc2ccccc2)CC1`, `O=C(Cc1ccccc1)NC1CCN(Cc2ccc3ccccc3c2)CC1` is 0.23 log units lower in pKi: 6.95 for the first, 6.72 for the second. The first binds more tightly here.

Compared with `O=C(Cc1ccccc1F)NC1CCN(Cc2ccc(F)cc2)CC1`, `O=C(Cc1ccccc1F)NC1CCN(Cc2ccc(I)cc2)CC1` is 0.23 log units lower in pKi: 6.86 for the first, 6.63 for the second.

Going from `O=C(Cc1cccc(F)c1)NC1CCN(Cc2cccc(I)c2)CC1` to `O=C(Cc1cccc(Cl)c1)NC1CCN(Cc2cccc(I)c2)CC1`, the pKi rises from 7.30 to 7.52 (0.22 log units). The second binds more tightly here.

Going from `O=C(Cc1cc(=O)oc2cc(O)ccc12)NC1CCN(Cc2ccccc2)CC1` to `O=C(Cc1c[nH]c2ccc(Br)cc12)NC1CCN(Cc2ccccc2)CC1`, the pKi rises from under 6.00 to 6.17. The second binds more tightly here.

Going from `O=C(Cc1ccccc1)NC1CCN(Cc2ccc(C(F)(F)F)cc2)CC1` to `O=C(Cc1ccccc1)NC1CCN(Cc2cccc(C(F)(F)F)c2)CC1`, the pKi falls from 6.52 to 6.29 (0.23 log units).

Going from `O=C(Cc1ccccc1)NC1CCN(CCc2ccccc2)CC1` to `O=C(Cc1ccccc1)NC1CCN(Cc2ccccc2)CC1`, the pKi falls from 6.97 to 6.62 (0.35 log units). The first binds more tightly here.

First: O=C(Cc1cccc(F)c1)NC1CCN(Cc2ccc(F)cc2)CC1
Second: O=C(Cc1cccc(Br)c1)NC1CCN(Cc2ccc(F)cc2)CC1
The pKi of the first is 0.71 log units lower: 7.51 for the first, 8.22 for the second. The second binds more tightly here.

`O=C(Cc1ccncc1)NC1CCN(Cc2ccccc2)CC1` and `O=C(Cc1cccnc1)NC1CCN(Cc2ccccc2)CC1` cannot be ordered by pKi: under 6.00 for the first, under 6.00 for the second.

First: O=C(Nc1cccc2ccccc12)NC1CCN(Cc2ccccc2)CC1
Second: O=C(Cc1cccc2ccccc12)NC1CCN(Cc2ccccc2)CC1
The pKi of the first is 0.20 log units higher: 7.60 for the first, 7.40 for the second.

First: O=C(Cc1ccccc1)NC1CCN(Cc2cccc(I)c2)CC1
Second: O=C(Cc1ccccc1)NC1CCN(Cc2cccc(F)c2)CC1
The pKi of the first is higher: 6.72 for the first, under 6.00 for the second. The first binds more tightly here.

`O=C(Cc1ccsc1)NC1CCN(Cc2ccccc2)CC1` and `O=C(Cc1cccs1)NC1CCN(Cc2ccccc2)CC1` are within 0.2 log units of each other in pKi: 6.47 for the first, 6.41 for the second.

`O=C(Cc1c[nH]cn1)NC1CCN(Cc2ccccc2)CC1` and `O=C(Cc1ccccn1)NC1CCN(Cc2ccccc2)CC1` cannot be ordered by pKi: under 6.00 for the first, under 6.00 for the second.

Compared with `COc1ccc2c(c1)C(CC(=O)NC1CCN(Cc3ccccc3)CC1)CC2=O` (stereo not given), `COc1ccc2[nH]cc(CC(=O)NC3CCN(Cc4ccccc4)CC3)c2c1` is lower in pKi: 6.38 for the first, under 6.00 for the second. The first binds more tightly here.

Going from `O=C(Cc1ccccc1)NC1CCN(Cc2ccc(Cl)c(Cl)c2)CC1` to `O=C(Cc1ccccc1)NC1CCN(Cc2ccc(F)c(F)c2)CC1`, the pKi rises from 6.37 to 6.64 (0.27 log units). The second binds more tightly here.

First: O=C(Cc1ccccc1)NC1CCN(Cc2ccc(I)cc2)CC1
Second: O=C(Cc1ccc(I)cc1)NC1CCN(Cc2ccccc2)CC1
The pKi of the first is 1.05 log units lower: 6.16 for the first, 7.21 for the second. The second binds more tightly here.

Compared with `O=C(Cc1ccccc1)NC1CCN(Cc2ccc3c(c2)OCO3)CC1`, `O=C(Cc1ccccc1)NC1CCN(Cc2ccc(F)cc2)CC1` is 0.31 log units higher in pKi: 6.77 for the first, 7.08 for the second.

`O=C(Cc1cccc(Br)c1)NC1CCN(Cc2cccc(I)c2)CC1` and `O=C(Cc1cccc(Br)c1)NC1CCN(Cc2ccc(I)cc2)CC1` are within 0.2 log units of each other in pKi: 7.23 for the first, 7.04 for the second.

Compared with `O=C(Cc1ccccc1)NC1CCN(Cc2ccccc2C(F)(F)F)CC1`, `O=C(Cc1ccccc1)NC1CCN(Cc2ccccc2F)CC1` is higher in pKi: under 6.00 for the first, 6.17 for the second. The second binds more tightly here.

First: O=C(Cc1c[nH]c2ccccc12)NC1CCN(Cc2ccccc2)CC1
Second: O=C(Cc1ccccc1)NC1CCN(Cc2ccccc2I)CC1
The pKi of the first is lower: under 6.00 for the first, 6.20 for the second.

`O=C(Cc1ccccc1F)NC1CCN(Cc2cccc(I)c2)CC1` and `O=C(Cc1cccc(F)c1)NC1CCN(Cc2ccc(I)cc2)CC1` are within 0.2 log units of each other in pKi: 6.74 for the first, 6.78 for the second.

First: O=C(Cc1ccccc1)NC1CCN(Cc2ccc([N+](=O)[O-])cc2)CC1
Second: O=C(CSc1ncccn1)NC1CCN(Cc2ccccc2)CC1
The pKi of the first is higher: 6.50 for the first, under 6.00 for the second. The first binds more tightly here.

For `OC(CCCN1CCC(O)(c2ccc(Cl)cc2)CC1)c1ccc(F)cc1` (stereo not given) [HYDROXYHALOPERIDOL], the pKi was 7.54.

From ChEMBL document CHEMBL1134305, “Synthesis and structure-activity relationships of N-(1-benzylpiperidin-4-yl)arylacetamide analogues as potent sigma1 receptor ligands” (J Med Chem, 2001)
